Usually inhibition stands for the drop in the measured response relative to a control, in per cent. Low values mean a response near the control, high ones a response far below the control.

For assay [1], the target named is Serine/threonine-protein kinase PAK 6 (Homo sapiens) (UniProt Q9NQU5). The assay can be described thus: Inhibition of PAK6 at 1 uM.
The target of assay [2] is TRAF2 and NCK-interacting protein kinase (Homo sapiens) (UniProt Q9UKE5). The experiment in a line: Inhibition of TNIK at 1 uM. The method, boiled down:
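Single-concentration screen on the Ambit KINOMEscan platform, run against a panel of 250–400 kinases. Per-kinase inhibition was also summarized as S(90), the fraction of kinases inhibited by more than 90%.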

In assay [3] the test system is Tyrosine-protein kinase ABL1 (Homo sapiens), P00519 [M351T]. The experiment in a line: Inhibition of ABL1 M351T mutant at 1 uM. The method, boiled down: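 Ambit KINOMEscan screen at a single concentration across a 250–400 kinase panel, recorded as percent inhibition. Selectivity was expressed as S(90), the fraction of kinases inhibited >90%.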
Assay [4] addresses T1, Ephrin type-A receptor 6 (Homo sapiens) (UniProt Q9UF33).
T1 sequence (whole entry): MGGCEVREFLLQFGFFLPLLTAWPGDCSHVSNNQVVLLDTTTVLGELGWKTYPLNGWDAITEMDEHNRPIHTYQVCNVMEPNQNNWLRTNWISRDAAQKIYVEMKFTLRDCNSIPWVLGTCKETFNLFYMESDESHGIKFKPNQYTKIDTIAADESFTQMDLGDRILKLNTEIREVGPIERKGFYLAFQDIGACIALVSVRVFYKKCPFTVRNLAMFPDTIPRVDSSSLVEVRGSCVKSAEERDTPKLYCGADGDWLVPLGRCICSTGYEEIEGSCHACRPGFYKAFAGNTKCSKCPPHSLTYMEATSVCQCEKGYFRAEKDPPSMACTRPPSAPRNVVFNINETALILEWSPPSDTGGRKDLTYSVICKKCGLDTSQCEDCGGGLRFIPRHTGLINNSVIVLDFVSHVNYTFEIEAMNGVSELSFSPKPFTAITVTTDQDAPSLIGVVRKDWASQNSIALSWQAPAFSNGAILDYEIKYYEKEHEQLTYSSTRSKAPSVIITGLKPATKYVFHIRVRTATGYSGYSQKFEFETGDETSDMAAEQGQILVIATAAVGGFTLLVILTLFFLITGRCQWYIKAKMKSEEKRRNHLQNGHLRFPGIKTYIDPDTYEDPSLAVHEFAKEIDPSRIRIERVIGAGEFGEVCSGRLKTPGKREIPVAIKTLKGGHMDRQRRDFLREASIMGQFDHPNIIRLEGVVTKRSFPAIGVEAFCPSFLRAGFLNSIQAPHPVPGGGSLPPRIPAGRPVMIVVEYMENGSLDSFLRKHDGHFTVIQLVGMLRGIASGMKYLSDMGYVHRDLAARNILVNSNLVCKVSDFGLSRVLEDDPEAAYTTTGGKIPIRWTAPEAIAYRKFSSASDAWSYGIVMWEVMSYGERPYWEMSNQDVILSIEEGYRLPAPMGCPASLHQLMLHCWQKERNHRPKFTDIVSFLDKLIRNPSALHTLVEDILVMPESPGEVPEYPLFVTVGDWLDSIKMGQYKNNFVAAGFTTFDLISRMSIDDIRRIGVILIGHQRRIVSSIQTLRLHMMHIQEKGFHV
The assay can be described thus: Inhibition of EPHA6 at 1 uM. The method, boiled down:
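Single-concentration screen using Ambit Bioscience KINOMEscan technology across a panel of 250–400 kinases. Per-kinase inhibition from this screen was summarized as S(90), the fraction of kinases inhibited by more than 90%.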

For assay [5], the target named is T2, Phosphatidylinositol 3-kinase C2 domain-containing subunit gamma (Homo sapiens) (UniProt O75747).
T2 sequence (whole entry): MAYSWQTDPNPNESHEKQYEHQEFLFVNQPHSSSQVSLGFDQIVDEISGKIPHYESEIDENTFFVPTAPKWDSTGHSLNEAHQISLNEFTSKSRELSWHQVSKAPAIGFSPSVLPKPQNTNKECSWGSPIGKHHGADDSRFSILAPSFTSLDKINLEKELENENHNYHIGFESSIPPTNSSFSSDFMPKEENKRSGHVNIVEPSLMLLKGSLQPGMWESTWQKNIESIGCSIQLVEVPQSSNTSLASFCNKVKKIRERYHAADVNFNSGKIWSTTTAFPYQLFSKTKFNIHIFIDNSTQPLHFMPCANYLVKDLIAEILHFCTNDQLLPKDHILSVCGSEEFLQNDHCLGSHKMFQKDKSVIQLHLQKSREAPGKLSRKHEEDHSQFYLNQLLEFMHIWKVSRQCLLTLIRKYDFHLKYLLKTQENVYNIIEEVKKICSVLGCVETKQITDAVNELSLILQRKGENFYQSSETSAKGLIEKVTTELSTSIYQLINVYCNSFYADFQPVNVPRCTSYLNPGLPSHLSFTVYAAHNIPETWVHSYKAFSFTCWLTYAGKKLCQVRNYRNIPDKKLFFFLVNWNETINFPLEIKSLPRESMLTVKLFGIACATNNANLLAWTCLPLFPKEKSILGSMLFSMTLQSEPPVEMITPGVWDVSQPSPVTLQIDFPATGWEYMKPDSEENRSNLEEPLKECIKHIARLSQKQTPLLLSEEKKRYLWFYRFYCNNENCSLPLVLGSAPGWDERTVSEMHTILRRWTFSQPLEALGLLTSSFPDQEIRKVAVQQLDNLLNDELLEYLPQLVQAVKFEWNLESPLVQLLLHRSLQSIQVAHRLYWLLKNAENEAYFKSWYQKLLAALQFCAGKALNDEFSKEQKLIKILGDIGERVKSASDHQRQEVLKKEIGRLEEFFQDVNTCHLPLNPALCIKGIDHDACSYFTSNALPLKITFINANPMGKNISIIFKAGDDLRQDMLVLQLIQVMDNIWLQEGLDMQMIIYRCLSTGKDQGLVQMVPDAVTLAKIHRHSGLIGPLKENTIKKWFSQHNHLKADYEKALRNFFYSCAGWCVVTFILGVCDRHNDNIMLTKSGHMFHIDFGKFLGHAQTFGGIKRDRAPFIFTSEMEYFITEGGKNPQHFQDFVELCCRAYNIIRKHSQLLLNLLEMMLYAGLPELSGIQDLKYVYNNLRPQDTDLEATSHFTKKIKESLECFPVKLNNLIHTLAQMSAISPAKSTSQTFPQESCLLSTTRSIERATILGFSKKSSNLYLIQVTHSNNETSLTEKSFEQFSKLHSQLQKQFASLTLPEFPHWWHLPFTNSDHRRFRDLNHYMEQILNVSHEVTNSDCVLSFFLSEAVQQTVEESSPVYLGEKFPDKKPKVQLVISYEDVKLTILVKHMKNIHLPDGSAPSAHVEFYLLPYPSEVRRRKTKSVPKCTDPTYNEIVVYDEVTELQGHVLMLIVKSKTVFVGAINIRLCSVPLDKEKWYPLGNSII
The experiment in a line: Inhibition of PIK3C2G at 1 uM.

The target of assay [6] is STE20/SPS1-related proline-alanine-rich protein kinase (Homo sapiens) (UniProt Q9UEW8). The assay can be described thus: Inhibition of STK39 at 1 uM.
Assay [7] deals with Tyrosine-protein kinase ABL1 (Homo sapiens), P00519 [F317I]. The experiment in a line: Inhibition of ABL1 F317I mutant at 1 uM.
The target of assay [8] is Cyclin-dependent kinase 7 (Homo sapiens) (UniProt P50613). The experiment in a line: Inhibition of CDK7 at 1 uM.
Sequence of Cyclin-dependent kinase 7 (Homo sapiens) (P50613 whole entry): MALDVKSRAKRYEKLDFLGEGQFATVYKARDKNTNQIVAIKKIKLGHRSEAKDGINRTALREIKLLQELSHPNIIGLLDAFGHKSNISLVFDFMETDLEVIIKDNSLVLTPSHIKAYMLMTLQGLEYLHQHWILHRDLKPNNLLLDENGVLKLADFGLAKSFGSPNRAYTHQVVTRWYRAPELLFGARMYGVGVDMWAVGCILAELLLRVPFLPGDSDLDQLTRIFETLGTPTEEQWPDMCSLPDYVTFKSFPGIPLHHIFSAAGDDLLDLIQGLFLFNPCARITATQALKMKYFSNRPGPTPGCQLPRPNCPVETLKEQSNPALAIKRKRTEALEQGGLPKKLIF

Sequence of Serine/threonine-protein kinase PAK 6 (Homo sapiens) (Q9NQU5 whole entry, looked up): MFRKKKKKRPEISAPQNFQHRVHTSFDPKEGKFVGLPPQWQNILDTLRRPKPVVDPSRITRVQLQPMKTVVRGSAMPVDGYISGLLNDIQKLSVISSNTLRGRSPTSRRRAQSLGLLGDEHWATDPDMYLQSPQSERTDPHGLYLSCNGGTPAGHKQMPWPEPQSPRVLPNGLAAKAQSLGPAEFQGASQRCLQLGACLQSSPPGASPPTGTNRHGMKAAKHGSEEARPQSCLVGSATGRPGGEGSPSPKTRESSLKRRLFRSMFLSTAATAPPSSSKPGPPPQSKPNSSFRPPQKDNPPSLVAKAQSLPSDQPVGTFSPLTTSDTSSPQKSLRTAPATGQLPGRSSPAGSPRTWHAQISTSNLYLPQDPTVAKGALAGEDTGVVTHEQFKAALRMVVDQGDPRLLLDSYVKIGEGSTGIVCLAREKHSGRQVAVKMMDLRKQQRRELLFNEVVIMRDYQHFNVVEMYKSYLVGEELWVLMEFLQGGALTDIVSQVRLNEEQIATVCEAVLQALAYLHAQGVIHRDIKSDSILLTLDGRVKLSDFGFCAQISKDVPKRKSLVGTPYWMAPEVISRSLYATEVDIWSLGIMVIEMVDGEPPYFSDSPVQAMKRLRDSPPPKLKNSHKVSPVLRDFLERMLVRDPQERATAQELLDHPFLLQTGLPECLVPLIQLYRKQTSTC
Sequence of TRAF2 and NCK-interacting protein kinase (Homo sapiens) (Q9UKE5 whole entry, looked up): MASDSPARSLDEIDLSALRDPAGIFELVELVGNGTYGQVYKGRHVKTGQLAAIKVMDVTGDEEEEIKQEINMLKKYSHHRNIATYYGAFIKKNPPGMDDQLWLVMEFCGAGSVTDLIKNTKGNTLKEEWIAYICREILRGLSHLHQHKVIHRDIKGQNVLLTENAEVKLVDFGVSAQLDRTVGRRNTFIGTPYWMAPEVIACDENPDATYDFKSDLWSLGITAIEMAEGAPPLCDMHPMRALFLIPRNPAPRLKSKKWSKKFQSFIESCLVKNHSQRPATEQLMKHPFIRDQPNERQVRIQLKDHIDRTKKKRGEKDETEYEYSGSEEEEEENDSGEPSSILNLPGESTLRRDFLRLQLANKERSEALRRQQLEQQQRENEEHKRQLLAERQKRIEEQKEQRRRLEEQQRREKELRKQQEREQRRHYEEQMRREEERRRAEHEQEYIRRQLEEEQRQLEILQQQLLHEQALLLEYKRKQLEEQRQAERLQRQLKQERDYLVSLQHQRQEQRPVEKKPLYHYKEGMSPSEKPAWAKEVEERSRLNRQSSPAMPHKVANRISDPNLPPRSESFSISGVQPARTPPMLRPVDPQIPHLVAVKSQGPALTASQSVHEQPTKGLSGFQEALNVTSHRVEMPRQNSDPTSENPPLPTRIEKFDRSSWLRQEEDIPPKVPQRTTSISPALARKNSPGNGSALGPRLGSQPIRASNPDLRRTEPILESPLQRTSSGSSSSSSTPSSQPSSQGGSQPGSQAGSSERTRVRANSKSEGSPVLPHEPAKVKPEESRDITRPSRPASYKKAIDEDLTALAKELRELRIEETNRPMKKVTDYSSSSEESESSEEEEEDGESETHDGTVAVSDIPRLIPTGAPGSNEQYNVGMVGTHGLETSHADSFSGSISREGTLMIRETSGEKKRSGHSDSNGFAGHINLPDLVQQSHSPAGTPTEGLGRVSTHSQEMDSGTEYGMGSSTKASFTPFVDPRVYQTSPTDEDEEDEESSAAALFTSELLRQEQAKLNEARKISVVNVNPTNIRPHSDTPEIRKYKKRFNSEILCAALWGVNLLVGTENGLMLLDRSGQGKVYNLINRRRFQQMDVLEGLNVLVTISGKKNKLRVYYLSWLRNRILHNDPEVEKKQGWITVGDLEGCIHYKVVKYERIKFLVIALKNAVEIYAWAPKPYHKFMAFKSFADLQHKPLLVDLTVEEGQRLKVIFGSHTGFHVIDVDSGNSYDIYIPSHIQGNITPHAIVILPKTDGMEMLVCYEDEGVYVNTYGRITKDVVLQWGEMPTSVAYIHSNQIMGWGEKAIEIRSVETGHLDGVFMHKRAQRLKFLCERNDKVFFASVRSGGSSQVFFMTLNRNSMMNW

As to `O=C(c1ccc(-c2cnc3c(c2)N(Cc2cc(Cl)ccc2C(F)(F)F)CCN3)cc1)N1CCCCC1`, the inhibition in assay [1], in assay [2], in assay [3] and in assay [4] was below 50% each time.
For the molecule `CN1CCN(c2ccc(-c3cnc4c(c3)N(Cc3c(F)ccc(F)c3Cl)CCN4)cn2)CC1`, the inhibition in assay [1] is below 50%; in assay [5], below 50%; in assay [6], below 50%; in assay [2] it was 82%; in assay [7], 74%; in assay [3], 87%. Moreover, the inhibition in assay [8] and in assay [4] was below 50% in each case.
As for `COC1CCN(C(=O)c2ccc(-c3cnc4c(c3)N(Cc3cc(Cl)ccc3C(F)(F)F)CCN4)cc2)CC1`, the inhibition in assay [1], in assay [2], in assay [3] and in assay [4] was below 50% throughout.
As to `O=C(O)c1ccc(-c2cnc3c(c2)N(Cc2cc(Cl)ccc2C(F)(F)F)CCN3)cc1`, the inhibition in assay [1], in assay [2], in assay [7], in assay [3] and in assay [4] was below 50% in each case.
For the molecule `FC(F)(F)c1ccc(Cl)cc1CN1CCNc2ncc(-c3ccnc(N4CCNCC4)c3)cc21`, the inhibition in assay [1], in assay [5], in assay [6], in assay [2], in assay [7] and in assay [3] was below 50% in each case. Further, the inhibition in assay [8] and in assay [4] was below 50% each time.
On to `CN1CCN(c2ccc(-c3cnc4c(c3)N(Cc3cc(Cl)ccc3Cl)CCN4)cn2)CC1`, for which the inhibition in assay [1] was below 50%; in assay [5] it was below 50%; in assay [6] it was below 50%; in assay [2], below 50%; in assay [7] it was below 50%; in assay [3], 68%. Also, the inhibition in assay [8] and in assay [4] was below 50% throughout.
For the molecule `O=C(c1ccc(-c2cnc3c(c2)N(Cc2cc(Cl)ccc2C(F)(F)F)CCN3)cc1)N1CCC(N2CCCC2)CC1`, the inhibition was below 50% in assay [1]; 73.2% in assay [6]; below 50% in assay [2]; below 50% in assay [3]; below 50% in assay [4].
As to `CN1CCN(c2ccc(-c3cnc4c(c3)N(Cc3cc(Cl)ccc3C(F)(F)F)CCN4)cn2)CC1`, the inhibition in assay [1], in assay [5], in assay [6], in assay [2], in assay [7] and in assay [3] was below 50% throughout. Moreover, the inhibition in assay [8] and in assay [4] was below 50% in each case.
Consider `CC(=O)N1CCN(c2cc(-c3cnc4c(c3)N(Cc3cc(Cl)ccc3C(F)(F)F)CCN4)ccn2)CC1`, for which the inhibition in assay [1], in assay [5], in assay [6], in assay [2], in assay [7] and in assay [3] was below 50% in each case. For the same molecule, the inhibition in assay [8] and in assay [4] was below 50% throughout.
`CN1CCN(c2ccc(-c3cnc4c(c3)N(Cc3cc(F)ccc3F)CCN4)cn2)CC1`: the inhibition is below 50% in assay [1]; below 50% in assay [5]; below 50% in assay [6]; below 50% in assay [2]; below 50% in assay [7]; 71.9% in assay [3]. The inhibition in assay [8] and in assay [4] was below 50% each time.

The record behind these values is ChEMBL document CHEMBL1165965, “Synthesis and structure-activity relationships of 1,2,3,4-tetrahydropyrido[2,3-b]pyrazines as potent and selective inhibitors of the anaplastic lymphoma kinase” (Bioorg Med Chem, 2010).
